ChEMBL document CHEMBL3600315, “Molecular modeling based approach, synthesis, and cytotoxic activity of novel benzoin derivatives targeting phosphoinostide 3-kinase (PI3Kα)” (Bioorg Med Chem Lett, 2015)
Active and inactive are the calls of the source. The calls are words filed in the database; no cut-off is given here.

Tested on: HCT-116
Assay: Induction of apoptosis in human HCT116 cells assessed as increase in caspase-3 activity at 700 uM after 24 hrs by DEVD-pNA substrate-based colorimetric assay relative to control
Assay type: functional, cell-based
Outline: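 HCT116 cells were incubated with each compound for 24 or 48 h. Caspase-3 enzyme activity was measured relative to untreated control cells. Values are means of two independent experiments, with P < 0.05 taken as significant.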

Compound	Activity
COc1ccc(C(=O)C(O)c2ccc(OC)cc2)cc1 (stereo unspecified)	Active
O=C(OC(C(=O)c1ccccc1)c1ccccc1)c1ccc([N+](=O)[O-])cc1 (stereo unspecified)	Active
O=C(OC(C(=O)c1ccccc1)c1ccccc1)c1cccc(F)c1 (stereo unspecified)	Active
O=C(OC(C(=O)c1ccccc1)c1ccccc1)c1ccc(F)cc1 (stereo unspecified)	Active
O=C(OC(C(=O)c1ccccc1)c1ccccc1)c1ccc(Cl)cc1 (stereo unspecified)	Active
O=C(OC(C(=O)c1ccccc1)c1ccccc1)c1ccccc1F (stereo unspecified)	Active
